According to ChEMBL document CHEMBL1212918, “Computer-aided optimization of phosphinic inhibitors of bacterial ureases” (J Med Chem, 2010):

Assays:
[1] = Inhibition of Proteus vulgaris CCM 1956 urease by berthelot colorimetric assay
Outline: (§1)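 Urease partially purified from the cells of each strain, which were grown aerobically at 37 °C in yeast extract/urea/1 mM NiCl2 medium at pH 9.0. Purification used anion exchange followed by phenyl-Sepharose. Enzyme incubated at 30 °C in 3 mM phosphate pH 7.0 with increasing inhibitor concentrations and urea 10–100 mM. Activity read by modified Berthelot colorimetry. IC50 and Ki were derived by equation fitting.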

[2] = Inhibition of Bacillus pasteurii CCM 2056 urease by berthelot colorimetric assay; set-up: species or system Sporosarcina pasteurii; outline: as §1
[3] = Inhibition of Klebsiella aerogenes urease

Structure (SMILES)	IC50 [1]	Ki [1]	IC50 [2]	Ki [2]	Ki [3]
NCP(=O)(O)CO [AMINOMETHYL(HYDROXYMETHYL)PHOSPHINIC ACID]	47.7 µM	27.5 µM	423 µM	95 µM	–
O=C(NCP(=O)(O)CO)OCc1ccccc1	377 µM	41.9 µM	889 µM	376 µM	–
O=C(NCP(O)(=S)CO)OCc1ccccc1 (stereo not drawn)	976 µM	143 µM	1420 µM	428 µM	–
CNCP(=O)(O)CO [HYDROXYMETHYL((METHYLAMINO)METHYL)PHOSPHINIC ACID]	0.96 µM	0.36 µM	1.59 µM	0.43 µM	–
CC(=O)NO [ACETOHYDROXAMIC ACID]	–	–	–	–	2.6 µM
CN(C)CC(=O)NCP(=O)(O)CO	0.86 µM	0.43 µM	2.15 µM	1.15 µM	–
CNCC(=O)NCP(=O)(O)CO	20.6 µM	16.2 µM	25.4 µM	10.6 µM	–
O=C(NCP(=O)(O)CO)c1ccccc1 [BENZOYLAMINOMETHYL(HYDROXYMETHYL)PHOSPHINIC ACID]	28 µM	9.2 µM	69 µM	31.9 µM	–
O=C(CNC(=O)OCc1ccccc1)NCP(=O)(O)CO	3.6 µM	1.96 µM	5 µM	1.35 µM	–
CP(=O)(O)CNC(=O)CN	–	30 µM	–	–	–
CNCP(C)(=O)O [METHYL((METHYLAMINO)METHYL)PHOSPHINIC ACID]	–	27 µM	–	–	–
CN(C)CP(=O)(O)CO [(DIMETHYLAMINO)METHYL(HYDROXYMETHYL)PHOSPHINIC ACID]	17.2 µM	3.1 µM	67.6 µM	5 µM	–
NCC(=O)NCP(=O)(O)CO	14.9 µM	7.3 µM	85 µM	30.5 µM	–
